Experimental data from ChEMBL document CHEMBL3399938, “Chemopreventive flavonoids from Millettia pulchra Kurz var-laxior (Dunn) Z.Wei (Yulangsan) function as Michael reaction acceptors” (Bioorg Med Chem Lett, 2015).

Assays:
[1] = Cytotoxicity against mouse Hepa-1c1c7 cells assessed as cell viability at 20 uM […]; type: functional; details: read-out: Activity
Outline: (§1)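 Hepa 1c1c7 cells were seeded at 1 × 10^4 cells/mL in α-MEM with 10% FBS and 0.1% penicillin–streptomycin, then grown 24 h at 37 °C in 5% CO2. Medium was replaced with fresh medium containing sample for another 24 h. Cells were then stained with 0.2% crystal violet in 2% ethanol for 10 min, washed and dried. Bound dye was dissolved in 0.5% SDS in 50% ethanol and read at 595 nm.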

[2] = molecular target: NAD(P)H dehydrogenase [quinone] 1 (Mus musculus) (UniProt Q64669); assay: Induction of NQO1 activity in mouse Hepa-1c1c7 cells assessed as induction ratio at 20 uM after 48 hr by NADPH-dependent MTT assay relative to control; type: cell-based
Sequence of NAD(P)H dehydrogenase [quinone] 1 (Mus musculus) (Q64669 whole entry): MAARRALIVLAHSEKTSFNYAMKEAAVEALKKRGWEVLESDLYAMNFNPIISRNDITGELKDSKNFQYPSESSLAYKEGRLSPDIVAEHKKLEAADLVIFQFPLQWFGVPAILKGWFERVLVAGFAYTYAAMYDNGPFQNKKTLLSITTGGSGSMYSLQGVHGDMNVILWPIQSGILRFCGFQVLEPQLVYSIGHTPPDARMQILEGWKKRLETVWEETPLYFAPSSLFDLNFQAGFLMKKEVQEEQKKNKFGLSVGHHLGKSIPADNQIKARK
Outline: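 Hepa 1c1c7 cells were seeded at 1 × 10^4 cells/mL in α-MEM with 10% FBS, grown 24 h (5% CO2, 37 °C), then exposed to sample for 24 h. Lysis used 0.8% digitonin in 2 mM EDTA (pH 7.8) for 10 min at 37 °C. A menadione/NADP/glucose-6-phosphate dehydrogenase mix with 0.72 mM MTT was added, then read at 590 nm after 3 min shaking. IR = NQO1 activity of sample-treated over DMSO-treated cells; mean ± SE of three independent experiments.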

[3] = Retention time of the compound by UPLC analysis; type: physicochemical; details: in the assay text read “preparative reverse-phase HPLC” for “UPLC”
[4] = Cytotoxicity against mouse Hepa-1c1c7 cells assessed as cell viability at 10 uM […]; type: functional; details: read-out: Activity; outline: as §1
[5] = molecular target: NAD(P)H dehydrogenase [quinone] 1 (Mus musculus) (UniProt Q64669); assay: Induction of NQO1 activity in mouse Hepa-1c1c7 cells assessed as induction ratio at 10 uM […] by NADPH-dependent MTT assay relative to control; type: cell-based

| Structure (SMILES) | Ratio [2] | Retention_time [3] [min] | Ratio [5] | viability at 20 µM [1] [%] | viability at 10 µM [4] [%] |
| --- | --- | --- | --- | --- | --- |
| CC1(C)C=Cc2c(ccc3c(=O)cc(-c4ccccc4)oc23)O1 | 1.6 |  |  | 99 |  |
| O=c1cc(-c2ccc(Br)cc2)oc2ccccc12 |  |  | 2.17 |  | 109 |
| CC1(C)C=Cc2c(ccc3c2OC(c2ccccc2)CC3=O)O1 (centres undefined) | 1.54 |  |  | 114 |  |
| O=c1cc(-c2ccccc2)oc2c1ccc1occc12 [LANCEOLATIN B] | 1.64 |  |  | 100 |  |
| CC1(C)C=Cc2c(c(O)cc3c(=O)cc(-c4ccccc4)oc23)O1 | 2.14 |  |  | 71 |  |
| COc1cc2c(=O)cc(-c3ccccc3)oc2c2c1OC(C)(C)C=C2 | 1.4 |  |  | 106 |  |
| COc1cc2c(c3oc(-c4ccccc4)cc(=O)c13)C=CC(C)(C)O2 [CANDIDIN] | 2.02 |  |  | 79 |  |

More lines, main results first:

| Ratio [2] | Retention_time [3] [min] | Ratio [5] | Structure (SMILES) | viability at 20 µM [1] [%] | viability at 10 µM [4] [%] |
| --- | --- | --- | --- | --- | --- |
| 1.75 | 58 |  | O=C(/C=C/c1ccccc1)c1ccc2occc2c1O | 90 |  |
| 1.69 |  |  | COc1c(C(=O)/C=C(\O)c2ccccc2)ccc2occc12 [PONGAMOL] | 78 |  |
| 1.7 |  |  | CC1(C)C=Cc2c(ccc(C(=O)/C=C/c3ccccc3)c2O)O1 [LONCHOCARPIN] | 84 |  |
| 2.14 | 131 |  | COc1cc2c(c(O)c1C(=O)/C=C/c1ccccc1)C=CC(C)(C)O2 | 83 |  |
| 1.57 |  |  | COc1c(-c2ccccc2)oc2c(ccc3occc32)c1=O [KARANJIN] | 100 |  |
| 1.9 |  |  | COc1c(C(=O)/C=C(\O)c2ccccc2)ccc2c1C=CC(C)(C)O2 | 77 |  |
| 2.07 |  |  | COc1c(C(=O)C[C@@H](OC)c2ccccc2)ccc2occc12 | 92 |  |
| 1.67 |  |  | O=c1c2c(oc3c1ccc1occc13)-c1ccccc1OC2 | 97 |  |
| 2.01 |  |  | COc1c(C(=O)/C=C/c2ccccc2)ccc2occc12 | 81 |  |
